Data published in ChEMBL document CHEMBL4393665 (Eur J Med Chem, 2019).

Tests used:
[1] = Half life in PBS at 1 uM by LC-MS/MS analysis; type: physicochemical
In short: (§1)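 Samples were incubated in phosphate buffer or human plasma and analysed by LC-MS/MS in product ion scan mode. Analyte concentration was monitored over incubation time. The slope of ln(concentration) versus time gave the first-order degradation rate constant k, and t1/2 was calculated from k. Ketoprofen ethyl ester served as a reference to confirm that the plasma batch was enzymatically active.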

[2] = Half life in human plasma at 1 uM by LC-MS/MS analysis; type: ADME, cell-free; in short: as §1
[3] = Drug degradation in human plasma at 1 uM measured upto 120 mins by LC-MS/MS analysis; type: ADME, cell-free; conditions: 2 h; in short: as §1
[4] = biological target: T1, ATP-dependent translocase ABCB1 (Homo sapiens, UniProt P08183); test: Inhibition of P-gp in human K562/DOX cells assessed as drug level causing 50% increase in nuclear pirarubicin concentration incubated for 30 mins by spectroflurometry; type: cell-based; conditions: read-out: I0.5
T1 sequence (P08183 whole entry): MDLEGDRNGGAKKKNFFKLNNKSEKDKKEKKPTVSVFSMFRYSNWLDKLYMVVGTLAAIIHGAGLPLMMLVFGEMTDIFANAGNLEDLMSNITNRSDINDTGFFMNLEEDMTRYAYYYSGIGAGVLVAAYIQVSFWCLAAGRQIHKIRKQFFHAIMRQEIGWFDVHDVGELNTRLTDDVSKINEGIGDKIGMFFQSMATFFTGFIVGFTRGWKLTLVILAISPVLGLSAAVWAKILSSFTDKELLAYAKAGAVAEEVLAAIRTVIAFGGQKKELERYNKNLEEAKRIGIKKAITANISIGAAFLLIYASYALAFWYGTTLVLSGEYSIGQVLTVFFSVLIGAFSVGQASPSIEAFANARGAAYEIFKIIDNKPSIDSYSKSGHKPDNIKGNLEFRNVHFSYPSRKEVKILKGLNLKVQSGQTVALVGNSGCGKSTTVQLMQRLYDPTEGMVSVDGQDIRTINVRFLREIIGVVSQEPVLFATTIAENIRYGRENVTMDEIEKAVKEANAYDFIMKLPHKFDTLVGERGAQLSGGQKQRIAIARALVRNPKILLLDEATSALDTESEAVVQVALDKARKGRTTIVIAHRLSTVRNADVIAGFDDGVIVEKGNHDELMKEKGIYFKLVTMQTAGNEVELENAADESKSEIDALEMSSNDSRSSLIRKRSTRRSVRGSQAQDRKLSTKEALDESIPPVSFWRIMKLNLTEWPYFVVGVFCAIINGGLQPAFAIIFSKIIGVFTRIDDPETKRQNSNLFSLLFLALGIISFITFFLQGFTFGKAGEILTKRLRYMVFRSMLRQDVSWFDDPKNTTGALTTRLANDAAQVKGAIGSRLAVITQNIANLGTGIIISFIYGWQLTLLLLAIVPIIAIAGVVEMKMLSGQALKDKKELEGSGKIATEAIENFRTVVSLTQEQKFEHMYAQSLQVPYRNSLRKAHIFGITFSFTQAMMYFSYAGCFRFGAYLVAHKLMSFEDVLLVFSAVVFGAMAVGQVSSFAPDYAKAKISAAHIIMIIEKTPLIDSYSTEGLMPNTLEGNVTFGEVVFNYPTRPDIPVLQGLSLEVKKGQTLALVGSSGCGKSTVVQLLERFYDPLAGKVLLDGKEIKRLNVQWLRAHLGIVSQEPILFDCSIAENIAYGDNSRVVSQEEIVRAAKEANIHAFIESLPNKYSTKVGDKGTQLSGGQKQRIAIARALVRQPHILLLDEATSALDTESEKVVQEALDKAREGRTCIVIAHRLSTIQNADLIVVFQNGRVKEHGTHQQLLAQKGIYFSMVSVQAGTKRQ
In short: (§2)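 Pirarubicin uptake into nuclei was measured in P-gp-overexpressing, doxorubicin-resistant K562/DOX cells. [I]0.5 is the modulator concentration giving a half-maximal increase (α = 0.5) in nuclear pirarubicin concentration. αmax is the maximum increase obtainable in resistant cells. Mean ± SE of three independent experiments.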

[5] = biological target: T1, ATP-dependent translocase ABCB1; test: Inhibition of P-gp in human K562/DOX cells assessed as drug level causing maximum increase in nuclear pirarubicin concentration incubated for 30 mins by spectroflurometry relative to control; type: cell-based; conditions: 0.5 h; in short: as §2
[6] = biological target: T1, ATP-dependent translocase ABCB1; test: Inhibition of P-glycoprotein-mediated Rhodamine-123 efflux in human K562 cells assessed as Rhodamine-123 accumulation at 1 uM preincubated for 15 mins followed by Rhodamine-123 addition measured after 30 mins by flow cytometry; type: cell-based; conditions: k562, 0.5 h
[7] = biological target: T1, ATP-dependent translocase ABCB1; test: Inhibition of P-glycoprotein (unknown origin) in MDCK-MDR1 assessed as inhibtion of calcein-AM transport incubated for 30 mins by fluorescence assay; type: cell-based
[8] = biological target: T1, ATP-dependent translocase ABCB1; test: Inhibition of P-glycoprotein (unknown origin) in MDCK-MDR1 assessed as reduction of ATP consumption pre-incubated for 2 hrs followed by substrate addition shaken for 5 mins by luminescence assay; type: cell-based; conditions: mdck-mdr1, 5 min
[9] = biological target: T2, Broad substrate specificity ATP-binding cassette transporter ABCG2 (Homo sapiens, UniProt Q9UNQ0); test: Inhibition of BCRP (unknown origin) in MDCK-BCRP assessed as inhibtion of hoechst 33342 transport incubated for 30 mins by fluorescence assay
T2 sequence (Q9UNQ0 whole entry): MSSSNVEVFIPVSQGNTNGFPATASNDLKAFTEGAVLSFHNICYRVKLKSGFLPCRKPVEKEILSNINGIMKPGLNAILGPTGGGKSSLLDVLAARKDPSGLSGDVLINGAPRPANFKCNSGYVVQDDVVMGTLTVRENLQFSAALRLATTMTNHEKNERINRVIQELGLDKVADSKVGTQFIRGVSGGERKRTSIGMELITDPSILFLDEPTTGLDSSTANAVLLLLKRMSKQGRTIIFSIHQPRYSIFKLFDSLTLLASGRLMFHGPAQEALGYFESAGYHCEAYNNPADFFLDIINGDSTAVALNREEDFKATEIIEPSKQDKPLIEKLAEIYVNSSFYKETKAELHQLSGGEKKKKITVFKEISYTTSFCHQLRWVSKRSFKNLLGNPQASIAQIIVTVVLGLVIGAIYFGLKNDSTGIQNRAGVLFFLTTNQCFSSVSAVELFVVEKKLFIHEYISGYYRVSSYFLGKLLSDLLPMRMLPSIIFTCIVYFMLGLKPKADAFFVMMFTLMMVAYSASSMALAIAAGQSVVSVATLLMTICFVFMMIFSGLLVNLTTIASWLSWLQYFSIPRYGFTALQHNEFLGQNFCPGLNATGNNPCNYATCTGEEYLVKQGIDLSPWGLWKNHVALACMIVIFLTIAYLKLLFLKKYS

[10] = biological target: T1, ATP-dependent translocase ABCB1; test: Inhibition of P-glycoprotein-mediated Rhodamine-123 efflux in human K562/DOX cells assessed as […] at 1 uM […] by flow cytometry relative to control; type: cell-based; set-up: scale not given: the % may be the effect or the level left; conditions: 0.5 h
In short: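 K562/DOX cells were loaded with 5 µM rhodamine-123 for 30 min. They were then washed and held 10 min in rhodamine-free medium, with or without modulator at 1.0 µM. Verapamil at 3.0 µM was the reference. Flow cytometry median fluorescence after efflux was divided by that after uptake and expressed as a percentage. Mean ± SE of three independent experiments.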

half-life at 1 µM [1]	half-life at 1 µM [2]	Stability [3]	IC50 [4]	Alpha max [5]	inhibition (INH) [6]	EC50 [7]	inhibition (INH) [8]	EC50 [9]	Activity [10]	Structure (SMILES)
> 4 h	> 4 h									COc1cc(/C=C/C(=O)OCCCCCN(C)CCCCCOC(=O)c2cc(OC)c(OC)c(OC)c2)cc(OC)c1OC
> 4 h	0.683 h	Unstable								COc1cc(/C=C/C(=O)OCCCN(C)CCCCCOC(=O)c2cc(OC)c(OC)c(OC)c2)cc(OC)c1OC
> 4 h	> 4 h									COc1cc(/C=C/C(=O)OCCCCCN(C)CCCOC(=O)c2cc(OC)c(OC)c(OC)c2)cc(OC)c1OC
> 4 h	> 4 h		70 nM	0.79						COc1cc(/C=C/C(=O)OCCN(C)CCCCCCCOC(=O)c2cc(OC)c(OC)c(OC)c2)cc(OC)c1OC
> 4 h	> 4 h		240 nM	0.9						COc1cc(/C=C/C(=O)OCCCCCCN(C)CCCOC(=O)c2cc(OC)c(OC)c(OC)c2)cc(OC)c1OC
> 4 h	> 4 h		10 nM	0.99	Not Active	200 nM	Active	16000 nM		COc1cc(/C=C/C(=O)OCCCCCCN(C)CCCCOC(=O)c2cc(OC)c(OC)c(OC)c2)cc(OC)c1OC
> 4 h	> 4 h		100 nM	0.94						COc1cc(/C=C/C(=O)OCCCCCN(C)CCCCOC(=O)c2cc(OC)c(OC)c(OC)c2)cc(OC)c1OC
> 4 h	2.05 h	Unstable	70 nM	0.99						COc1cc(/C=C/C(=O)OCCCCN(C)CCCCCCOC(=O)c2cc(OC)c(OC)c(OC)c2)cc(OC)c1OC
> 4 h	0.65 h	Unstable	390 nM	0.99						COc1cc(/C=C/C(=O)OCCCN(C)CCCCCCOC(=O)c2cc(OC)c(OC)c(OC)c2)cc(OC)c1OC
> 4 h	0.75 h	Unstable	80 nM	0.97						COc1cc(/C=C/C(=O)OCCCN(C)CCCCCCCOC(=O)c2cc(OC)c(OC)c(OC)c2)cc(OC)c1OC
> 4 h	> 4 h		40 nM	0.99						COc1cc(/C=C/C(=O)OCCCCCCCN(C)CCOC(=O)c2cc(OC)c(OC)c(OC)c2)cc(OC)c1OC
> 4 h	> 4 h	Stable	270 nM	0.99						COc1cc(/C=C/C(=O)OCCCCN(C)CCCCCOC(=O)c2cc(OC)c(OC)c(OC)c2)cc(OC)c1OC

Second part, the molecule before the results:

Structure (SMILES)	half-life at 1 µM [1]	half-life at 1 µM [2]	Stability [3]	IC50 [4]	Alpha max [5]	inhibition (INH) [6]	EC50 [7]	inhibition (INH) [8]	EC50 [9]	Activity [10]
CCOC(=O)C(C)c1cccc(C(=O)c2ccccc2)c1 (stereo not given)		1.78 h								
COc1cc(/C=C/C(=O)OCCCCCCCN(C)CCOC(=O)c2c3ccccc3cc3ccccc23)cc(OC)c1OC	> 4 h	> 4 h		20 nM	0.98					
COc1cc(/C=C/C(=O)OCCN(C)CCCCCCCCOC(=O)c2c3ccccc3cc3ccccc23)cc(OC)c1OC	> 4 h	> 4 h		40 nM	0.96	Not Active	920 nM	Not Active	5100 nM	
COc1cc(/C=C/C(=O)OCCN(C)CCCCCCCCOC(=O)c2cc(OC)c(OC)c(OC)c2)cc(OC)c1OC	> 4 h	> 4 h		40 nM	0.91	Not Active	220 nM	Not Active	4500 nM	
COc1cc(/C=C/C(=O)OCCCN(C)CCCCCCCOC(=O)c2c3ccccc3cc3ccccc23)cc(OC)c1OC	> 4 h	> 4 h		40 nM	0.88	Not Active	260 nM	Not Active	3000 nM	84.7%
COc1cc(/C=C/C(=O)OCCCCCCN(C)CCCOC(=O)c2c3ccccc3cc3ccccc23)cc(OC)c1OC	> 4 h	> 4 h		30 nM	0.99					
COc1cc(/C=C/C(=O)OCCN(C)CCCCCCOC(=O)c2cc(OC)c(OC)c(OC)c2)cc(OC)c1OC	> 4 h	> 4 h		460 nM	0.91					
COc1cc(/C=C/C(=O)OCCCCCCCCN(C)CCOC(=O)c2cc(OC)c(OC)c(OC)c2)cc(OC)c1OC	> 4 h	> 4 h		20 nM	0.93	Not Active	300 nM	Not Active	3800 nM	
COc1cc(/C=C/C(=O)OCCCCN(C)CCCCCOC(=O)c2c3ccccc3cc3ccccc23)cc(OC)c1OC	> 4 h	> 4 h		40 nM	0.94					
COc1cc(/C=C/C(=O)OCCCN(C)CCCCCCOC(=O)c2c3ccccc3cc3ccccc23)cc(OC)c1OC	> 4 h	> 4 h		40 nM	0.92					
COc1cc(/C=C/C(=O)OCCCCCN(C)CCCCOC(=O)c2c3ccccc3cc3ccccc23)cc(OC)c1OC	> 4 h	> 4 h		30 nM	0.99					
COc1cc(/C=C/C(=O)OCCCCCCN(C)CCOC(=O)c2cc(OC)c(OC)c(OC)c2)cc(OC)c1OC	> 4 h	> 4 h		190 nM	0.77					
COc1cc(/C=C/C(=O)OCCCCN(C)CCCCCCOC(=O)c2c3ccccc3cc3ccccc23)cc(OC)c1OC	> 4 h	> 4 h		10 nM	0.95	Not Active	850 nM	Active	3300 nM	64.6%
COc1cc(/C=C/C(=O)OCCCCCCN(C)CCOC(=O)c2c3ccccc3cc3ccccc23)cc(OC)c1OC	> 4 h	> 4 h		40 nM	0.94					
COc1cc(/C=C/C(=O)OCCN(C)CCCCCCCOC(=O)c2c3ccccc3cc3ccccc23)cc(OC)c1OC	> 4 h	> 4 h		170 nM	0.88					
COc1cc(/C=C/C(=O)OCCN(C)CCCCCCOC(=O)c2c3ccccc3cc3ccccc23)cc(OC)c1OC	> 4 h	> 4 h		200 nM	0.79					
COc1cc(/C=C/C(=O)OCCCCCCCN(C)CCCOC(=O)c2c3ccccc3cc3ccccc23)cc(OC)c1OC	> 4 h	> 4 h		10 nM	0.93	Not Active	230 nM	Not Active	3900 nM	
COc1cc(/C=C/C(=O)OCCCCCCCCN(C)CCOC(=O)c2c3ccccc3cc3ccccc23)cc(OC)c1OC	> 4 h	> 4 h		50 nM	0.99	Not Active	340 nM	Not Active	5400 nM	
